Measurements as given in ChEMBL document CHEMBL1135742, “Modification of the structure of a metallopeptide: synthesis and biological evaluation of (111)In-labeled DOTA-conjugated rhenium-cyclized alpha-MSH analogues” (J Med Chem, 2002).

Key:
Type in all cases: functional, organism-based
Mus musculus [1] = species on record: Mus musculus; assay: Radioactivity uptake in the pancreas was expressed as a percentage of the injected radioactive dose per gram of tissue (% ID/g) in B16/F1 Murine Melanoma-Bearing C57 Mice at 0.5 h
In short: (§1)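 C57 BL/6 female mice (7–8 weeks) carried B16/F1 tumours from 1×10^6 cells given s.c. in the right flank; tumours were ~500 mg at 9–10 days. Each mouse received […] of HPLC-purified, neutralized 111In-DOTA peptide via the tail vein. Mice were killed at 0.5, 2, 4 or 24 h pi. Tissues were weighed and γ-counted, expressed as % ID/g; ratios were tumor/tissue % ID/g.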

Mus musculus [2] = species on record: Mus musculus; assay: Radioactivity uptake in the pancreas was expressed as a percentage of the injected radioactive dose per gram of tissue (% ID/g) in B16/F1 Murine Melanoma-Bearing C57 Mice at 24 h; in short: as §1
Mus musculus [3] = species on record: Mus musculus; assay: Radioactivity uptake in the pancreas was expressed as a percentage of the injected radioactive dose per gram of tissue (% ID/g) in B16/F1 Murine Melanoma-Bearing C57 Mice at 4 h; in short: as §1
Mus musculus [4] = species on record: Mus musculus; assay: Radioactivity uptake in the spleen was expressed as a percentage of the injected radioactive dose per gram of tissue (% ID/g) in B16/F1 Murine Melanoma-Bearing C57 Mice at 0.5 h; in short: as §1
Mus musculus [5] = species on record: Mus musculus; assay: Radioactivity uptake in the spleen was expressed as a percentage of the injected radioactive dose per gram of tissue (% ID/g) in B16/F1 Murine Melanoma-Bearing C57 Mice at 2 h; in short: as §1
Mus musculus [6] = species on record: Mus musculus; assay: Radioactivity uptake in the spleen was expressed as a percentage of the injected radioactive dose per gram of tissue (% ID/g) in B16/F1 Murine Melanoma-Bearing C57 Mice at 24 h; in short: as §1
Mus musculus [7] = species on record: Mus musculus; assay: Radioactivity uptake in the spleen was expressed as a percentage of the injected radioactive dose per gram of tissue (% ID/g) in B16/F1 Murine Melanoma-Bearing C57 Mice at 4 h; in short: as §1
Mus musculus [8] = species on record: Mus musculus; assay: Radioactivity uptake in the tumor was expressed as a percentage of the injected radioactive dose per gram of tissue (% ID/g) in B16/F1 Murine Melanoma-Bearing C57 Mice at 2 h; in short: as §1
Mus musculus [9] = species on record: Mus musculus; assay: Radioactivity uptake in the muscle was expressed as a percentage of the injected radioactive dose per gram of tissue (% ID/g) in B16/F1 Murine Melanoma-Bearing C57 Mice at 24 h; in short: as §1
Mus musculus [10] = species on record: Mus musculus; assay: Radioactivity uptake in the blood was expressed as a percentage of the injected radioactive dose per gram of tissue (% ID/g) in B16/F1 Murine Melanoma-Bearing C57 Mice at 0.5 h; in short: as §1
Mus musculus [11] = species on record: Mus musculus; assay: Radioactivity uptake in the blood was expressed as a percentage of the injected radioactive dose per gram of tissue (% ID/g) in B16/F1 Murine Melanoma-Bearing C57 Mice at 24 h; in short: as §1
Mus musculus [12] = species on record: Mus musculus; assay: Radioactivity uptake in the kidneys was expressed as a percentage of the injected radioactive dose per gram of tissue (% ID/g) in B16/F1 Murine Melanoma-Bearing C57 Mice at 2 h; settings: Kidney; in short: as §1
Mus musculus [13] = species on record: Mus musculus; assay: Radioactivity uptake in the kidneys was expressed as a percentage of the injected radioactive dose per gram of tissue (% ID/g) in B16/F1 Murine Melanoma-Bearing C57 Mice at 24 h; settings: Kidney; in short: as §1
Mus musculus [14] = species on record: Mus musculus; assay: Radioactivity uptake in the liver was expressed as a percentage of the injected radioactive dose per gram of tissue (% ID/g) in B16/F1 Murine Melanoma-Bearing C57 Mice at 0.5 h; in short: as §1
Mus musculus [15] = species on record: Mus musculus; assay: Radioactivity uptake in the liver was expressed as a percentage of the injected radioactive dose per gram of tissue (% ID/g) in B16/F1 Murine Melanoma-Bearing C57 Mice at 2 h; in short: as §1
Mus musculus [16] = species on record: Mus musculus; assay: Radioactivity uptake in the liver was expressed as a percentage of the injected radioactive dose per gram of tissue (% ID/g) in B16/F1 Murine Melanoma-Bearing C57 Mice at 4 h; in short: as §1
Mus musculus [17] = species on record: Mus musculus; assay: Radioactivity uptake in the lungs was expressed as a percentage of the injected radioactive dose per gram of tissue (% ID/g) in B16/F1 Murine Melanoma-Bearing C57 Mice at 0.5 h; settings: Lung; in short: as §1
Mus musculus [18] = species on record: Mus musculus; assay: Radioactivity uptake in the lungs was expressed as a percentage of the injected radioactive dose per gram of tissue (% ID/g) in B16/F1 Murine Melanoma-Bearing C57 Mice at 2 h; settings: Lung; in short: as §1
Mus musculus [19] = species on record: Mus musculus; assay: Radioactivity uptake in the lungs was expressed as a percentage of the injected radioactive dose per gram of tissue (% ID/g) in B16/F1 Murine Melanoma-Bearing C57 Mice at 24 h; settings: Lung; in short: as §1
Mus musculus [20] = species on record: Mus musculus; assay: Radioactivity uptake in the lungs was expressed as a percentage of the injected radioactive dose per gram of tissue (% ID/g) in B16/F1 Murine Melanoma-Bearing C57 Mice at 4 h; settings: Lung; in short: as §1
Mus musculus [21] = species on record: Mus musculus; assay: Radioactivity uptake in the muscle was expressed as a percentage of the injected radioactive dose per gram of tissue (% ID/g) in B16/F1 Murine Melanoma-Bearing C57 Mice at 0.5 h; in short: as §1
Mus musculus [22] = species on record: Mus musculus; assay: Uptake Ratio of Tumor/blood (each in % ID/g) in B16/F1 Murine Melanoma-Bearing C57 Mice at 0.5 h; in short: as §1
Mus musculus [23] = species on record: Mus musculus; assay: Uptake Ratio of Tumor/blood (each in % ID/g) in B16/F1 Murine Melanoma-Bearing C57 Mice at 2 h; in short: as §1
Mus musculus [24] = species on record: Mus musculus; assay: Uptake Ratio of Tumor/blood (each in % ID/g) in B16/F1 Murine Melanoma-Bearing C57 Mice at 24 h; in short: as §1
Mus musculus [25] = species on record: Mus musculus; assay: Uptake Ratio of Tumor/kidneys (each in % ID/g) in B16/F1 Murine Melanoma-Bearing C57 Mice at 0.5 h; settings: Kidney; in short: as §1
Mus musculus [26] = species on record: Mus musculus; assay: Uptake Ratio of Tumor/liver (each in % ID/g) in B16/F1 Murine Melanoma-Bearing C57 Mice at 24 h; in short: as §1
Mus musculus [27] = species on record: Mus musculus; assay: Uptake Ratio of Tumor/liver (each in % ID/g) in B16/F1 Murine Melanoma-Bearing C57 Mice at 4 h; in short: as §1
Mus musculus [28] = species on record: Mus musculus; assay: Uptake Ratio of Tumor/lungs (each in % ID/g) in B16/F1 Murine Melanoma-Bearing C57 Mice at 0.5 h
In short: (§2)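 Female C57 BL/6 mice, 7–8 weeks old, carried subcutaneous right-flank B16/F1 tumors from 1×10^6 cells and were used 9–10 days later at ~500 mg tumor weight. Each received […] of HPLC-purified, pH-neutralized ¹¹¹In-DOTA peptide by tail vein. Tumor and organs were excised at the stated time, weighed and γ-counted. Each tissue was taken as % ID/g, and tumor/normal-tissue ratios were formed from these values.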

Mus musculus [29] = species on record: Mus musculus; assay: Uptake Ratio of Tumor/lungs (each in % ID/g) in B16/F1 Murine Melanoma-Bearing C57 Mice at 2 h; in short: as §2
Mus musculus [30] = species on record: Mus musculus; assay: Uptake Ratio of Tumor/lungs (each in % ID/g) in B16/F1 Murine Melanoma-Bearing C57 Mice at 24 h; in short: as §2
Mus musculus [31] = species on record: Mus musculus; assay: Uptake Ratio of Tumor/lungs (each in % ID/g) in B16/F1 Murine Melanoma-Bearing C57 Mice at 4 h; in short: as §2
Mus musculus [32] = species on record: Mus musculus; assay: Uptake Ratio of Tumor/muscle (each in % ID/g) in B16/F1 Murine Melanoma-Bearing C57 Mice at 4 h; settings: Muscle tissue; in short: as §2
Mus musculus [33] = species on record: Mus musculus; assay: Uptake Ratio of Tumor/kidneys (each in % ID/g) in B16/F1 Murine Melanoma-Bearing C57 Mice at 24 h; settings: Kidney; in short: as §1

| Substance | ID/g (Mus musculus [1]) | ID/g (Mus musculus [2]) | ID/g (Mus musculus [3]) | ID/g (Mus musculus [4]) | ID/g (Mus musculus [5]) | ID/g (Mus musculus [6]) | ID/g (Mus musculus [7]) | ID/g (Mus musculus [8]) | ID/g (Mus musculus [9]) | ID/g (Mus musculus [10]) | ID/g (Mus musculus [11]) | ID/g (Mus musculus [12]) | ID/g (Mus musculus [13]) | ID/g (Mus musculus [14]) | ID/g (Mus musculus [15]) | ID/g (Mus musculus [16]) | ID/g (Mus musculus [17]) | ID/g (Mus musculus [18]) | ID/g (Mus musculus [19]) | ID/g (Mus musculus [20]) | other results |
| --- | --- | --- | --- | --- | --- | --- | --- | --- | --- | --- | --- | --- | --- | --- | --- | --- | --- | --- | --- | --- | --- |
| DOTA-ReCCEHdFRWCKPV-OH | 0.39% | 0.064% | 0.074% | 0.4% | 0.2% | 0.22% | 0.15% | 9.19% | 0.14% | 1.56% | 0.1% | 8.8% | 7.35% | 0.45% | 0.15% | 0.14% | 1.21% | 0.18% | 0.11% | 0.1% | ID/g (Mus musculus [21]): 0.39%; Uptake ratio (Mus musculus [22]): 6.9; Uptake ratio (Mus musculus [23]): 143; Uptake ratio (Mus musculus [24]): 22.4; Uptake ratio (Mus musculus [25]): 0.95; Uptake ratio (Mus musculus [26]): 18.5; Uptake ratio (Mus musculus [27]): 69.1; Uptake ratio (Mus musculus [28]): 9; Uptake ratio (Mus musculus [29]): 52.8; Uptake ratio (Mus musculus [30]): 85.1; Uptake ratio (Mus musculus [31]): 92; Uptake ratio (Mus musculus [32]): 277; Uptake ratio (Mus musculus [33]): 0.43 |
| DOTA-ReCCEHdFRWCKPVD-OH | 0.27% | 0.017% | 0.031% | 0.29% | 0.23% | 0.043% | 0.16% | 8.29% | 0.082% | 1.33% | 0.018% | 8.07% | 6.28% | 0.43% | 0.16% | 0.16% | 1.16% | 0.16% | 0.035% | 0.097% | ID/g (Mus musculus [21]): 0.25%; Uptake ratio (Mus musculus [22]): 6.8; Uptake ratio (Mus musculus [23]): 224; Uptake ratio (Mus musculus [24]): 65.5; Uptake ratio (Mus musculus [25]): 0.78; Uptake ratio (Mus musculus [26]): 12.9; Uptake ratio (Mus musculus [27]): 46.8; Uptake ratio (Mus musculus [28]): 7.8; Uptake ratio (Mus musculus [29]): 56.6; Uptake ratio (Mus musculus [30]): 105; Uptake ratio (Mus musculus [31]): 104; Uptake ratio (Mus musculus [32]): 156; Uptake ratio (Mus musculus [33]): 0.4 |
